According to ChEMBL document CHEMBL1130282, “Syntheses and structure-activity relationships of taxoids derived from 14 beta-hydroxy-10-deacetylbaccatin III” (J Med Chem, 1997):

Experiments:
MCF7R = experiment: Growth inhibition of human mammary carcinoma 180 fold resistant to doxorubicin (MCF-7-R) cell line; type: functional, cell-based
A549 = experiment: Growth inhibition of human non-small-lung carcinoma (A549) cell line; type: functional, cell-based
HT-29 = experiment: Growth inhibition of human colon carcinoma (HT-29) cell line; type: functional, cell-based
Outline: (§1)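 Cells seeded at 400/well, attached overnight, grown in RPMI-1640 with 5% fetal bovine serum and 5% Nu Serum. Taxanes in DMSO, diluted in medium, 72 h exposure, triplicate wells. Fixed with ice-cold 50% TCA (1 h, 4 °C), stained with 0.4% sulforhodamine B, dye dissolved in 10 mM Tris (pH 10.5), OD 570 nm. IC50 from sigmoid-Emax nonlinear regression, weighted by reciprocal squared predicted effect.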

MCF7 = experiment: Growth inhibition of human mammary carcinoma (MCF-7) cell line; type: functional, cell-based; outline: as §1
[1] = Ratio of growth inhibition (IC50) of MCF7-R / MCF-7 cell lines; type: functional, Homo sapiens
A121 = experiment: Growth inhibition of human ovarian carcinoma (A121) cell line; type: functional, cell-based; outline: as §1

| SMILES | IC50 (MCF7R) | IC50 (A549) | IC50 (HT-29) | IC50 (MCF7) | Ratio [1] | IC50 (A121) |
| --- | --- | --- | --- | --- | --- | --- |
| CC(=O)O[C@@]12CO[C@@H]1C[C@H](O)[C@@]1(C)C(=O)[C@H](O)C3=C(C)[C@@H](OC(=O)[C@H](O)[C@@H](NC(=O)OC(C)(C)C)c4ccccc4)[C@H](O)[C@@](O)([C@@H](OC(=O)c4ccccc4)C12)C3(C)C (stereo not given in full) | > 1000 nM | – | – | – | – | – |
| CC(=O)O[C@@]12COC1C[C@H](O)[C@@]1(C)C(=O)[C@H](OC(=O)N(C)C)C3=C(C)[C@@H](OC(=O)[C@H](O)[C@H](C=C(C)C)NC(=O)OC(C)(C)C)[C@@H]4OC(=O)O[C@]4([C@@H](OC(=O)c4ccccc4)C21)C3(C)C (stereo not given in full) | 33 nM | 0.6 nM | 1.2 nM | 0.4 nM | 83 | 0.7 nM |
| CC(=O)O[C@H]1C(=O)[C@@]2(C)C([C@H](OC(=O)c3ccccc3)[C@]34OC(=O)O[C@H]3[C@H](OC(=O)[C@H](O)[C@@H](NC(=O)OC(C)(C)C)c3ccco3)C(C)=C1C4(C)C)[C@]1(OC(C)=O)COC1C[C@@H]2O (stereo not given in full) | 49 nM | 0.5 nM | 0.6 nM | 0.5 nM | 96 | 0.4 nM |
| CC(=O)O[C@@]12COC1C[C@H](O)[C@@]1(C)C(=O)[C@H](O)C3=C(C)[C@@H](OC(=O)[C@H](O)[C@@H](NC(=O)OC(C)(C)C)c4ccco4)[C@@H]4OC(=O)O[C@]4([C@@H](OC(=O)c4ccccc4)C21)C3(C)C (stereo not given in full) | 135 nM | 0.5 nM | 0.6 nM | 0.5 nM | 270 | 0.4 nM |
| CCCCCC(=O)N[C@@H](C=C(C)C)[C@@H](O)C(=O)O[C@@H]1C(C)=C2[C@@H](OC(=O)C3CC3)C(=O)[C@@]3(C)C([C@H](OC(=O)c4ccccc4)[C@@]4(OC(=O)O[C@@H]14)C2(C)C)[C@]1(OC(C)=O)COC1C[C@@H]3O (stereo not given in full) | 321 nM | 18 nM | 16 nM | 3.2 nM | 100 | 12 nM |
| CCC[C@H](NC(=O)OC(C)(C)C)[C@@H](O)C(=O)O[C@@H]1C(C)=C2[C@@H](O)C(=O)[C@@]3(C)C([C@H](OC(=O)c4ccccc4)[C@@]4(OC(=O)O[C@@H]14)C2(C)C)[C@]1(OC(C)=O)COC1C[C@@H]3O (stereo not given in full) | 265 nM | 4.4 nM | 3.8 nM | 4.2 nM | 92 | 2.1 nM |
| C/C=C/C(=O)O[C@H]1C(=O)[C@@]2(C)C([C@H](OC(=O)c3ccccc3)[C@]34OC(=O)O[C@H]3[C@H](OC(=O)[C@H](O)[C@H](C=C(C)C)NC(=O)CCCCC)C(C)=C1C4(C)C)[C@]1(OC(C)=O)COC1C[C@@H]2O (stereo not given in full) | 137 nM | 25 nM | 28 nM | 2.1 nM | 65 | 17 nM |
| CC(=O)O[C@@]12COC1C[C@H](O)[C@@]1(C)C(=O)[C@H](O)C3=C(C)[C@@H](OC(=O)[C@H](O)[C@@H](NC(=O)c4ccccc4)c4ccccc4)[C@@H]4OC(=O)O[C@]4([C@@H](OC(=O)c4ccccc4)C21)C3(C)C (stereo not given in full) | > 1000 nM | 33 nM | 24 nM | 11 nM | – | 105 nM |
| CC(=O)O[C@@]12COC1C[C@H](O)[C@@]1(C)C(=O)[C@H](O)C3=C(C)[C@@H](OC(=O)[C@H](O)[C@@H](NC(=O)OC(C)(C)C)c4ccccc4)[C@@H]4OC(=O)O[C@]4([C@@H](OC(=O)c4ccccc4)C21)C3(C)C (stereo not given in full) | 543 nM | 2.1 nM | 1.8 nM | 1.8 nM | 302 | 6.2 nM |
| CC(=O)O[C@@]12COC1C[C@H](O)[C@@]1(C)C(=O)[C@H](O)C3=C(C)[C@@H](OC(=O)[C@H](O)[C@H](CC(C)(C)C)NC(=O)OC(C)(C)C)[C@@H]4OC(=O)O[C@]4([C@@H](OC(=O)c4ccccc4)C21)C3(C)C (stereo not given in full) | > 1000 nM | 51 nM | 52 nM | 48 nM | – | 106 nM |
| CCCCCC(=O)N[C@@H](C=C(C)C)[C@@H](O)C(=O)O[C@@H]1C(C)=C2[C@@H](OC(=O)N(C)C)C(=O)[C@@]3(C)C([C@H](OC(=O)c4ccccc4)[C@@]4(OC(=O)O[C@@H]14)C2(C)C)[C@]1(OC(C)=O)COC1C[C@@H]3O (stereo not given in full) | 295 nM | 5.5 nM | 5.1 nM | 1.7 nM | – | 4.8 nM |
| CC(=O)O[C@@]12COC1C[C@H](O)[C@@]1(C)C(=O)[C@H](O)C3=C(C)[C@@H](OC(=O)[C@H](O)[C@H](CC(C)C)NC(=O)OC(C)(C)C)[C@@H]4OC(=O)O[C@]4([C@@H](OC(=O)c4ccccc4)C21)C3(C)C (stereo not given in full) | 385 nM | 1.8 nM | 3.4 nM | 2.7 nM | – | 1 nM |
| CCCCCC(=O)N[C@@H](c1ccccc1)[C@@H](O)C(=O)O[C@@H]1C(C)=C2[C@@H](O)C(=O)[C@@]3(C)C([C@H](OC(=O)c4ccccc4)[C@@]4(OC(=O)O[C@@H]14)C2(C)C)[C@]1(OC(C)=O)COC1C[C@@H]3O (stereo not given in full) | > 1000 nM | 389 nM | 157 nM | 13 nM | – | 330 nM |
| CCC[C@H](NC(=O)OC(C)(C)C)[C@@H](O)C(=O)O[C@@H]1C(C)=C2[C@@H](OC(C)=O)C(=O)[C@@]3(C)C([C@H](OC(=O)c4ccccc4)[C@@]4(OC(=O)O[C@@H]14)C2(C)C)[C@]1(OC(C)=O)COC1C[C@@H]3O (stereo not given in full) | 201 nM | 4.7 nM | 4.8 nM | 4.6 nM | 44 | 2.3 nM |
| C/C=C/C(=O)O[C@H]1C(=O)[C@@]2(C)C([C@H](OC(=O)c3ccccc3)[C@]34OC(=O)O[C@H]3[C@H](OC(=O)[C@H](O)[C@H](C=C(C)C)NC(=O)OC(C)(C)C)C(C)=C1C4(C)C)[C@]1(OC(C)=O)COC1C[C@@H]2O (stereo not given in full) | 17 nM | 0.5 nM | 1.5 nM | 0.4 nM | 43 | 0.8 nM |
